The source made the active and inactive calls. The rule behind the calls is not given here.
Columns and labels:
[1] = target: T1, MAP2K3/Myc proto-oncogene protein (Homo sapiens) (UniProt P46734+P01106); assay: Disruption of interaction between human recombinant GST-tagged MKK3/VF-tagged MYC expressed in HEK293T cells at 20 uM measured after 2 hrs by TR-FRET assay; type: cell-based
[2] = target: T1, MAP2K3/Myc proto-oncogene protein (Homo sapiens); assay: Disruption of interaction between human recombinant GST-tagged MKK3/VF-tagged MYC expressed in HEK293T cells up to 100 uM measured after 2 hrs by TR-FRET assay; type: cell-based; settings: dose microM <=100, time 2.0 hrs
[3] = target: T2, MAP2K3/Myc proto-oncogene protein (Homo sapiens, UniProt P01106+P46734); assay: Disruption of interaction between human recombinant GST-tagged MKK3/VF-tagged MYC expressed in HEK293T cells measured after 2 hrs by TR-FRET assay; type: cell-based
[4] = target: T1, MAP2K3/Myc proto-oncogene protein (Homo sapiens); assay: Disruption of MKK3/MYC protein-protein interaction in human HCT-116 cells transfected with VF-tagged MKK3 assessed as inhibition of MYC transcriptional activity at 0.5 to 2 uM measured after 12 hrs by […] reporter assay; type: cell-based; settings: dose 0.5-2 µM
How it was run: (§1)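 Cells were transfected with Venus-Flag-MKK3 or Venus-Flag vector plus a firefly luciferase reporter carrying three MYC E-box sites (or a mutant E-box control) and a Renilla normalization vector. Compound in DMSO (0.5–5 µM, 0.1% DMSO final) was added 36 h post-transfection and cells were incubated 12 h more. Dual-luciferase read-out: firefly/Renilla ratio, then wild-type over mutant E-box fold.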

[5] = target: T2, MAP2K3/Myc proto-oncogene protein; assay: Disruption of interaction between human recombinant GST-tagged MKK3 (1 to 210 residues)/VF-tagged MYC expressed in HEK293T cells measured after 2 hrs by TR-FRET assay; type: cell-based
HCT-116 [6] = assay: Inhibition of Renilla luciferase activity expressed in human HCT-116 cells assessed as decrease in luminescence at 10 uM measured after 12 hrs by luminescence assay; type: cell-based
How it was run: (§2)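 Renilla luciferase luminescence was compared between cells treated with 10 µM compound and DMSO control, within the dual-luciferase MYC reporter set-up, using a 12 h compound incubation.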

HCT-116 [7] = assay: Inhibition of cell migration in human HCT-116 cells at 0.75 to 3 uM by scratch wound healing assay; type: functional, cell-based; settings: dose 0.75-3 µM, TDE = time-dependent effect
MDA-MB-468 = assay: Inhibition of Renilla luciferase activity expressed in human MDA-MB-468 cells assessed as decrease in luminescence at 10 uM measured after 12 hrs by luminescence assay; type: cell-based; how it was run: as §2
[8] = target: T2, MAP2K3/Myc proto-oncogene protein; assay: Disruption of interaction between human recombinant GST-tagged MKK3/His-tagged MYC HLH LZ domain measured after 2 hrs by TR-FRET assay; type: protein assay
[9] = target: T1, MAP2K3/Myc proto-oncogene protein (Homo sapiens); assay: Disruption of MKK3/MYC protein-protein interaction in human HCT-116 cells assessed as decrease in MYC level at 0.5 to 10 uM measured by western blot assay; type: cell-based; settings: dose 0.5-10 µM
[10] = target: T1, MAP2K3/Myc proto-oncogene protein (Homo sapiens); assay: Disruption of MKK3/MYC protein-protein interaction in human MDA-MB-468 cells assessed as decrease in PDL1 level at 1 to 20 uM measured by western blot assay; type: cell-based; settings: dose 1-20 µM
[11] = target: T3, Dual specificity mitogen-activated protein kinase kinase 3 (Homo sapiens) (UniProt P46734); assay: Inhibition of MKK3 in human HEK293T cells assessed as inhibition of p38 phosphorylation by western blot analysis; type: cell-based
T3 sequence (whole entry): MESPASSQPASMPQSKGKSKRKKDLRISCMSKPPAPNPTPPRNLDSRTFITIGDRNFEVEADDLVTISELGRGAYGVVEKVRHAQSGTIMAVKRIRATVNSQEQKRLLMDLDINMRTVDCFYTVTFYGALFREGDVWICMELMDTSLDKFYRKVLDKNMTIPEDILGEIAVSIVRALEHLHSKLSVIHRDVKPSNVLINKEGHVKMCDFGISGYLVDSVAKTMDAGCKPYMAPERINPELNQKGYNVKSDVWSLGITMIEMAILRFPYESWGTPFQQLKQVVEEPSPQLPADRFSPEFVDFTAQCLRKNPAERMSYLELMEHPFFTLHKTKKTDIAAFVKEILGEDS

[12] = target: T1, MAP2K3/Myc proto-oncogene protein (Homo sapiens); assay: Disruption of MKK3/MYC protein-protein interaction in human HCT-116 cells assessed as decrease in PDL1 level at 0.5 to 10 uM measured by western blot assay; type: cell-based; settings: dose 0.5-10 µM
[13] = target: T1, MAP2K3/Myc proto-oncogene protein (Homo sapiens); assay: Disruption of interaction between human recombinant GST-tagged MKK3/VF-tagged MYC expressed in HEK293T cells at 50 uM incubated for 30 mins by GST pull-down assay; type: cell-based
How it was run: (§3)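 GST- and Venus-Flag-tagged human proteins were co-expressed in HEK293T cells for 48 h and lysed in 1% NP-40 buffer (HEPES pH 7.5) at 4 °C. Cleared lysates were pre-incubated 30 min with 50 µM compound or DMSO, then 75 min with glutathione sepharose. Beads were washed three times, eluted in SDS loading buffer, and analysed by Western blot.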

[14] = target: T1, MAP2K3/Myc proto-oncogene protein (Homo sapiens); assay: Disruption of MKK3/MYC protein-protein interaction in human HCT-116 cells assessed as decrease in CDK4 level at 0.5 to 10 uM measured by western blot assay; type: cell-based; settings: dose 0.5-10 µM
[15] = target: c-Myc/c-Max (Homo sapiens) (UniProt P01106+P61244); assay: Disruption of interaction between human recombinant GST-tagged MAX/VF-tagged MYC expressed in HEK293T cells at 50 uM incubated for 30 mins by GST pull-down assay; type: cell-based; how it was run: as §3
[16] = target: T1, MAP2K3/Myc proto-oncogene protein (Homo sapiens); assay: Disruption of MKK3/MYC protein-protein interaction in human MDA-MB-468 cells assessed as decrease in MYC level at 1 to 20 uM measured by western blot assay; type: cell-based; settings: dose 1-20 µM
HCT-116 [17] = assay: Inhibition of cell migration in human HCT-116 cells assessed as relative wound density at 3 uM measured after 18 hrs by scratch wound healing assay (reference value: 20%); type: functional; set-up: scale not given: the % may be the effect or the level left
How it was run: (§4)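 Confluent HCT116 monolayers were wounded, washed with fresh medium, and given medium with compound at set concentrations or DMSO. Live-cell imaging scanned every 2 h over 18 h, with relative wound density as the read-out. Four replicates were run.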

HCT-116 [18] = assay: Inhibition of cell migration in human HCT-116 cells measured after 18 hrs by scratch wound healing assay; type: functional, cell-based; settings: dose 0.75-3 µM; how it was run: as §4
[19] = target: T1, MAP2K3/Myc proto-oncogene protein (Homo sapiens); assay: Disruption of MKK3/MYC protein-protein interaction in human MDA-MB-468 cells transfected with VF-tagged MKK3 assessed as inhibition of MYC transcriptional activity measured after 12 hrs by […] reporter assay; type: cell-based; settings: dose 0.5-5 µM; how it was run: as §1
[20] = target: T1, MAP2K3/Myc proto-oncogene protein (Homo sapiens); assay: Disruption of MKK3/MYC protein-protein interaction in human MDA-MB-468 cells assessed as decrease in CDK4 level at 1 to 20 uM measured by western blot assay; type: cell-based; settings: dose 1-20 µM
HEK293T = assay: Disruption of interaction between human recombinant GST-tagged MKK3/VF-tagged p38 expressed in HEK293T cells at 50 uM incubated for 30 mins by GST pull-down assay; type: cell-based; how it was run: as §3
[21] = target: T1, MAP2K3/Myc proto-oncogene protein (Homo sapiens); assay: Disruption of interaction between human recombinant GST-tagged MKK3 expressed in HEK293T cells/MYC in human HCT116 cells incubated for 30 mins by GST pull-down assay; type: cell-based; settings: dose 2-5 µM
HCT-116 [22] = assay: Cytotoxicity against human HCT-116 cells assessed as reduction in cell viability measured after 72 hrs by Alamar blue assay; type: functional, cell-based; settings: HCT-116, 72 h
How it was run: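 HCT116 cells in DMEM with 10% FBS at 37 °C, 5% CO2, seeded and treated next day with compound or DMSO. After 72 h, CellTiter-Blue reagent was added for 2 h at 37 °C and fluorescence read at 560 ex/590 em. Background came from medium-only wells, and viability was taken relative to DMSO control.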

[23] = target: DNA (cytosine-5)-methyltransferase 1 (Homo sapiens, UniProt P26358); assay: Inhibition of DNMT (unknown origin) by densitometric analysis
Sequence of DNA (cytosine-5)-methyltransferase 1 (P26358 whole entry): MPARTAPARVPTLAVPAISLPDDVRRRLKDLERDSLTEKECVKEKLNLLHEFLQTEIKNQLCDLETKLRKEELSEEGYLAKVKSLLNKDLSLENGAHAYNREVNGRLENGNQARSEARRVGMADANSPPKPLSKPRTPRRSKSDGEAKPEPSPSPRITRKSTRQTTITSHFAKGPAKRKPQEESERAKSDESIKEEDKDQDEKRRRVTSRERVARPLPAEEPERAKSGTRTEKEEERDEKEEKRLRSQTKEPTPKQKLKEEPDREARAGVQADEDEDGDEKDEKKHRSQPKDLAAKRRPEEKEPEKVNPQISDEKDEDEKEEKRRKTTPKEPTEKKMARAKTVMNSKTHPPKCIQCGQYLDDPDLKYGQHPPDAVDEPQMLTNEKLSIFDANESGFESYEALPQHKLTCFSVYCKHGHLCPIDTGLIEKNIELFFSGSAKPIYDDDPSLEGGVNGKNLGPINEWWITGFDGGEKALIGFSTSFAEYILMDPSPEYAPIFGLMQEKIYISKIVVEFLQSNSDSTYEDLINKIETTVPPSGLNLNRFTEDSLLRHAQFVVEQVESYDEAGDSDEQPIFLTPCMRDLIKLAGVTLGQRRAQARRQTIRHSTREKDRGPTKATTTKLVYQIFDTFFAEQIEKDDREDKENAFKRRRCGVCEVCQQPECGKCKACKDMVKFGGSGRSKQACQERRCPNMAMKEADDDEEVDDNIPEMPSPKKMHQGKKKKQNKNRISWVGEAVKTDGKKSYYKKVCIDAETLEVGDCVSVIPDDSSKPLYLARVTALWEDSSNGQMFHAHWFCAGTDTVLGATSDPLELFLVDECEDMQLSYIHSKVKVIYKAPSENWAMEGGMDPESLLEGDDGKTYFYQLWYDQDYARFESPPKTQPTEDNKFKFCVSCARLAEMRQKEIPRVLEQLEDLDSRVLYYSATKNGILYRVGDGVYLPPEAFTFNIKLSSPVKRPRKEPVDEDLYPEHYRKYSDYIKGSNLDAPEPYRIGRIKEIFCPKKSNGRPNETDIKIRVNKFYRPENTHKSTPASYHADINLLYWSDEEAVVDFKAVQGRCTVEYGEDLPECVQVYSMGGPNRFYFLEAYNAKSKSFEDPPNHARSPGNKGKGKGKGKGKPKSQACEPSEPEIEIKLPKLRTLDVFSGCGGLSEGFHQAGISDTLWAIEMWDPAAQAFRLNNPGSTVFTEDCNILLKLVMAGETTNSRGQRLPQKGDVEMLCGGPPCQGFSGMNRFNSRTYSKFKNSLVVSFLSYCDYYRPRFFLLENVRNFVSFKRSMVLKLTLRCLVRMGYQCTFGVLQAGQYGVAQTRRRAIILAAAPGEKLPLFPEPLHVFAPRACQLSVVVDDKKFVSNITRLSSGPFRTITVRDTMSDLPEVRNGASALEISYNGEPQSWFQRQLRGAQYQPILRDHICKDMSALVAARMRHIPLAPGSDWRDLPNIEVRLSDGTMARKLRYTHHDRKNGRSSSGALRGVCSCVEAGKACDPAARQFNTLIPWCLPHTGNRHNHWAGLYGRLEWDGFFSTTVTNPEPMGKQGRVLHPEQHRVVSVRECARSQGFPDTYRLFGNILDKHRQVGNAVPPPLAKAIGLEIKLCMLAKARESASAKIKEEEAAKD

T1 sequence (P01106 whole entry, looked up, one chain of several): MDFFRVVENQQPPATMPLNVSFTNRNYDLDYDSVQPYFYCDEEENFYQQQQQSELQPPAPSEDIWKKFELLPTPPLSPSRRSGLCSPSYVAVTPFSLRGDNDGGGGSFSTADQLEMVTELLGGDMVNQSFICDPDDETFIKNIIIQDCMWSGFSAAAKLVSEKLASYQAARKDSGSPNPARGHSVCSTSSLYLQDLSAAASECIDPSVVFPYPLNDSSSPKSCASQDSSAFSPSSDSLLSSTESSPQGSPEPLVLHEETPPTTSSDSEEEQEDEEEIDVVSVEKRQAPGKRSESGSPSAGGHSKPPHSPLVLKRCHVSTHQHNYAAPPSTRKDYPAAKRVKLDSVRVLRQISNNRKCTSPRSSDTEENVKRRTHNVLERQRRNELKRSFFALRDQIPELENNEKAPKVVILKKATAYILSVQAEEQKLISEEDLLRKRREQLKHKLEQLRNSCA
T2 sequence (P01106 whole entry, one chain of several): as the sequence (P01106 whole entry, looked up, one chain of several) above
Sequence of c-Myc/c-Max (Homo sapiens) (P01106 whole entry): as the sequence (P01106 whole entry, looked up, one chain of several) above
Sequence of c-Myc/c-Max (Homo sapiens) (P61244 2-160 partner limits assumed): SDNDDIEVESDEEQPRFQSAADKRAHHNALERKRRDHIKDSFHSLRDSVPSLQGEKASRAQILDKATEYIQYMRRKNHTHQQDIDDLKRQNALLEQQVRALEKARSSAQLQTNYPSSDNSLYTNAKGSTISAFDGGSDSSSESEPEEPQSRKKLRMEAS

SMILES: Cc1cc2c(C(C)C)c(O)c(O)c(C=O)c2c(O)c1-c1c(C)cc2c(C(C)C)c(O)c(O)c(C=O)c2c1O
- inhibition [1]: 31%
- Activity [2]: inactive

SMILES: CC(C)c1cc(C(C)C)c(CC(=O)NS(=O)(=O)Oc2c(C(C)C)cccc2C(C)C)c(C(C)C)c1 [AVASIMIBE]
- IC50 [3]: 63.9 µM

SMILES: Cc1cc(Nc2ccc(NC(=O)c3ccc(Nc4ccnc5ccccc45)cc3)cc2)nc(N)n1
- Activity [4]: Dose-Dependent Effect
- inhibition [1]: 37%
- IC50 [5]: 3.8 µM
- inhibition (HCT-116 [6]): inactive
- inhibition (HCT-116 [7]): Tde
- inhibition (MDA-MB-468): inactive
- IC50 [8]: 9.67 µM
- Activity [9]: Active
- IC50 [3]: 8.46 µM
- Activity [10]: Active
- inhibition [11]: inactive
- Activity [12]: Active
- Activity [13]: Active
- Activity [14]: Active
- Activity [15]: inactive
- Activity [16]: Active
- Activity (HCT-116 [17]): 8%
- inhibition (HCT-116 [18]): Dose-Dependent Effect
- Activity [19]: Dose-Dependent Effect
- Activity [20]: Active
- Activity (HEK293T): inactive
- Activity [21]: Dose-Dependent Effect
- IC50 (HCT-116 [22]): 3.2 µM

SMILES: O=C(O)[C@H](Cc1c[nH]c2ccccc12)N1C(=O)c2ccccc2C1=O
- Activity [4]: inactive
- Activity [9]: inactive
- Activity [12]: inactive
- Activity [2]: inactive
- IC50 [23]: 115 nM
- Activity [14]: inactive

SMILES: O=C(O)C1=CC(=C(c2ccc(O)c(C(=O)O)c2)c2ccc(O)c(C(=O)O)c2)C=CC1=O [AURINTRICARBOXYLIC ACID]
- inhibition [1]: 58%
- IC50 [3]: 14.1 µM
